Screens (PubChem BioAssay)
An excerpt weighted towards active compounds, which were near 2.5% of everything screened.
MEKK2mut PB1 HTS – MEK5 binding signal on mutant MEKK2 PB1, primary screen, biochemical, multiplex bead flow cytometry, Alexa488-MEK5. Alexa488-MEK5 binding to MEKK2 mutant. percent response, % at 10 µM. 0.35% of 290,000 active. AID 1530, 2009; in the data active = percent response above about 24%, passing the limit was not always enough
ABCG2 inh – ABCG2 efflux pump inhibitors, primary screen, multiplex with ABCB1, IgMXP3 cells, flow cytometry. Broad substrate specificity ATP-binding cassette transporter ABCG2 (Homo sapiens), Q9UNQ0. JC-1 efflux. inhibition, % at 6.6 µM. 0.1% of 190,000 active. AID 1325, 2008;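 active = inhibition above 80%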;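 also: 0% = DMSO and 100% = nicardipine control wells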
Target sequence (Q9UNQ0 whole entry, looked up): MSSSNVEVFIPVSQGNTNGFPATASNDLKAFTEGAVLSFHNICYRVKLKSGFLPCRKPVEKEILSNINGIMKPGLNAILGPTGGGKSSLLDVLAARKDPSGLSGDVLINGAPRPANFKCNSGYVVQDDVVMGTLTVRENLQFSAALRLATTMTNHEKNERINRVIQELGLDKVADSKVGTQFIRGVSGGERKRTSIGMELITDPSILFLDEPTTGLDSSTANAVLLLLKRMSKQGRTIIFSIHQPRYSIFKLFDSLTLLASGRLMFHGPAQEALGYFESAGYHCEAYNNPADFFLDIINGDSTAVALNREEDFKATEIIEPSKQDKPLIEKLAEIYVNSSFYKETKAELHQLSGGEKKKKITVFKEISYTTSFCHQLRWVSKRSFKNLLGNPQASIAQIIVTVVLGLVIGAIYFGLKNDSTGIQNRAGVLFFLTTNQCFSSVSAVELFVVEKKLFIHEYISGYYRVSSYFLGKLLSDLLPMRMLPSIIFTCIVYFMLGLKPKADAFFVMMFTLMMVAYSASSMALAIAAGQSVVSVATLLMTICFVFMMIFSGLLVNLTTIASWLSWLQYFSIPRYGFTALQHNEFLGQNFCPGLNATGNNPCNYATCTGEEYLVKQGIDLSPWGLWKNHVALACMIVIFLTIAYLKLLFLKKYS
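Measure – % inhibition of efflux relative to nicardipine and DMSO · Test system – ABCG2 IgMXP3 and barcoded ABCB1 CCRF-Adr cell mix · Control set – nicardipine as high control, DMSO as low control · Compound – one concentration, 6.6 µM final · Signal – flow cytometry of retained JC-1 fluorescence · Timing – 10 min exposure at 25 °C with rotation, no wash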
MEKK2wt PB1 HTS – modulators of MEK5 binding to wildtype MEKK2, primary screen, biochemical, multiplex bead flow cytometry, Alexa488-MEK5. 1.1% of 290,000 active. AID 1531, 2009. binding response (% of control), % at 10 µM. Alexa488-MEK5 binding to MEKK2 WT; actives lie on both sides. Mitogen-activated protein kinase kinase kinase 2 (Homo sapiens), Q9Y2U5; in the data active = binding response below about 67% or above about 130%
Efflux pump inh – inhibitors of Candida efflux pumps in yeast, primary screen, S. cerevisiae, Nile Red, multiplex; S. cerevisiae Candida pump triplex; inhibition, % at 10 µM; 0.44% of 330,000 active; AID 485275, 2010;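 active = plate passing quality check with inhibition over a set limit, or well fluorescence over plate mean plus 4 SD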;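 also: Nile Red retained in pooled yeast measured as flow cytometry median fluorescence; 0% = buffer negative control and 100% = Enniatin B positive control; higher means more Nile Red kept so more efflux inhibition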
ABCB1 inh – ABCB1 efflux pump inhibitors, primary screen, cell-based, multiplex, flow cytometry, ABCG2 counter-screen | inhibition, % at 6.6 µM | ATP-dependent translocase ABCB1 (Homo sapiens), P08183 | 0.067% of 190,000 active | CCRF-Adr cells, JC-1 efflux | AID 1326, 2008; in the data active = inhibition above about 40%;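 also: 0% = vehicle and 100% = reference inhibitor; higher value means more JC-1 retained so stronger ABCB1 efflux block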
MEKK3 PB1 HTS – modulators of MEKK3-MEK5 PB1 binding, primary screen, biochemical, wildtype MEKK3, multiplex bead flow cytometry, Alexa488-MEK5; Mitogen-activated protein kinase kinase kinase 3 (Homo sapiens), Q99759; 1.4% of 290,000 active; bead-based flow cytometry, Alexa488-MEK5 binding to MEKK3; actives lie on both sides; 0 = blocked by unlabeled MEK5, 100 = vehicle; binding response (% of control), % at 10 µM;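 active = binding response more than 3 SD above or below the average of its plate-row segment, actives on both sides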;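 also: Alexa488 bead fluorescence after subtracting the streptavidin-only scavenger bead signal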
MEKK2wt confirm – modulators of MEK5 binding to wildtype MEKK2, confirmation, biochemical, single concentration, multiplex bead flow cytometry; shares compounds with MEKK3 PB1 HTS; Alexa488-MEK5 binding to MEKK2 WT; actives lie on both sides; binding response (% of control), % at 10 µM; 2.4% of 5,900 active; in the data active = binding response below about 16% or above about 210%; inactive = in between
MEKK2mut-MEK5 – mutant MEKK2 PB1-MEK5 binding signal retest – biochemical, single concentration, multiplex bead flow cytometry, confirmation; Alexa488-MEK5 binding to MEKK2 mutant; 2% of 5,900 active; percent response, % at 10 µM; shares compounds with MEKK3 PB1 HTS; in the data active = percent response mostly above about 71%, no sharp cut-off; inactive = mostly below about 38%;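 also: higher means compound restores mutant binding toward wildtype level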
MEKK3-MEK5 inh – MEKK3 wild-type PB1 binding to MEK5, inhibitors, confirmation, biochemical, bead multiplex flow cytometry, single concentration, wildtype; shares compounds with MEKK3 PB1 HTS; Alexa488-MEK5 binding to MEKK3; stronger effect = lower value; binding response (% of control), % at 10 µM; 1.8% of 5,900 active; AID 1894, 2009;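 active = binding response below 72% of control, or above a set upper limit, though filed actives all read lower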;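 also: 100% = DMSO only wells and 0% = binding blocked by excess unlabeled MEK5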
Active calls of the source: *; ! = repeats disagree; [ ] = another dose, or the depositor's remark.

Cc1ccc(C(=O)NCC(=O)OC(C)C(=O)Nc2ccc(N(C)C)cc2)cc1C (centres undefined) was read as MEKK2mut PB1 HTS 8, ABCG2 inh 5, MEKK2wt PB1 HTS 132, Efflux pump inh 0, ABCB1 inh 0, MEKK3 PB1 HTS 141*, MEKK2wt confirm 102, MEKK2mut-MEK5 0 and MEKK3-MEK5 inh 104.
Screening Cc1sc(NC(=O)CN(Cc2ccc(F)cc2)C(=O)C(C)(C)C)c(C(N)=O)c1C returned MEKK2mut PB1 HTS 21, ABCG2 inh 23, MEKK2wt PB1 HTS 99, Efflux pump inh 0, ABCB1 inh 2 and MEKK3 PB1 HTS 102.
O=C(NCc1ccco1)NC12CC3CC(CC(C3)C1)C2 was read as MEKK2mut PB1 HTS -13, ABCG2 inh 2, MEKK2wt PB1 HTS 91, Efflux pump inh 0, ABCB1 inh 0, MEKK3 PB1 HTS 81*[inhibitor], MEKK2wt confirm 98, MEKK2mut-MEK5 0 and MEKK3-MEK5 inh 97.
`O=C(/C(=N\Nc1ccc(Br)cc1)Sc1nnnn1-c1ccccc1)c1ccccc1` gave MEKK2mut PB1 HTS -1, ABCG2 inh -6, MEKK2wt PB1 HTS 104, Efflux pump inh 0, ABCB1 inh -1, MEKK3 PB1 HTS 130*, MEKK2wt confirm 107, MEKK2mut-MEK5 -2 and MEKK3-MEK5 inh 104.
Screening CN(C)c1ccc(/C=C/c2cccc[n+]2[O-])cc1 returned MEKK2mut PB1 HTS -4, MEKK2wt PB1 HTS 99, Efflux pump inh 0 and MEKK3 PB1 HTS 99.
Screening O=C(OCCNc1nc(-c2ccccc2)nc2ccccc12)c1ccncc1 returned MEKK2mut PB1 HTS 7, ABCG2 inh 37, MEKK2wt PB1 HTS 133, Efflux pump inh 0, ABCB1 inh 6, MEKK3 PB1 HTS 146*, MEKK2wt confirm 93, MEKK2mut-MEK5 -9 and MEKK3-MEK5 inh 88.
Screening CC(C)C(NC(=O)c1ccccc1)C(=O)N1CCN(C/C=C/c2ccccc2)CC1 (centres undefined) returned Efflux pump inh 0.
`CC(CNC(=O)CC(C)(C)C)NC(=O)CC(C)(C)C` (centres undefined) gave MEKK2mut PB1 HTS 7, ABCG2 inh 0, MEKK2wt PB1 HTS 102, Efflux pump inh 0, ABCB1 inh 0, MEKK3 PB1 HTS 123*, MEKK2wt confirm 94, MEKK2mut-MEK5 0 and MEKK3-MEK5 inh 102.
`Cc1ccccc1C(=O)NNC(=O)CSc1nc(-c2ccccc2)cc(=O)[nH]1` gave MEKK2mut PB1 HTS -2, ABCG2 inh 3, MEKK2wt PB1 HTS 95, Efflux pump inh 0, ABCB1 inh 0 and MEKK3 PB1 HTS 103.
For COc1cc2nc(N3CCN(C(=O)C4COc5ccccc5O4)CC3)nc(N)c2cc1OC (centres undefined) the results were MEKK2mut PB1 HTS 15, ABCG2 inh 8, MEKK2wt PB1 HTS 150*!, Efflux pump inh 0, ABCB1 inh -1, MEKK3 PB1 HTS 116, MEKK2wt confirm 146, MEKK2mut-MEK5 27 and MEKK3-MEK5 inh 111.
`CN(Cc1ccccc1)CC(O)COc1ccc(CNCc2nccn2C)cc1` (centres undefined) gave MEKK2mut PB1 HTS 8, ABCG2 inh 1, MEKK2wt PB1 HTS 114, Efflux pump inh 0, ABCB1 inh 0 and MEKK3 PB1 HTS 99.
Screening CCOC(=O)CCC(NC(=O)CCCCC(=O)NC(CCC(=O)OCC)C(=O)OCC)C(=O)OCC (centres undefined) returned MEKK2mut PB1 HTS 1, ABCG2 inh 5, MEKK2wt PB1 HTS 107, Efflux pump inh 0, ABCB1 inh 1, MEKK3 PB1 HTS 130*, MEKK2wt confirm 106, MEKK2mut-MEK5 0 and MEKK3-MEK5 inh 103.
Cc1ccc(NC(=O)COC(=O)c2cccc3c(=O)c(C)c(-c4ccccc4)oc23)cc1 was read as MEKK2mut PB1 HTS -1, ABCG2 inh 13, MEKK2wt PB1 HTS 106, Efflux pump inh 0, ABCB1 inh 2 and MEKK3 PB1 HTS 103.
`O=C(CN1CCCc2ccccc21)N/N=C/c1ccccc1` gave MEKK2mut PB1 HTS 9, ABCG2 inh 14, MEKK2wt PB1 HTS 103, Efflux pump inh 0, ABCB1 inh 0 and MEKK3 PB1 HTS 96.
For O=C(NS(=O)(=O)Oc1ccc(Cl)cc1)OC[C@@H]1CCCN2CCCC[C@H]12 the results were MEKK2mut PB1 HTS 1, ABCG2 inh 0, MEKK2wt PB1 HTS 113, Efflux pump inh 0, ABCB1 inh 0, MEKK3 PB1 HTS 149*, MEKK2wt confirm 102, MEKK2mut-MEK5 2 and MEKK3-MEK5 inh 100.
Cc1cccc(/C=N/n2c(-c3cc(-c4ccccc4)n[nH]3)n[nH]c2=S)c1 was read as MEKK2mut PB1 HTS 0, ABCG2 inh 1, MEKK2wt PB1 HTS 101, Efflux pump inh 0, ABCB1 inh 1, MEKK3 PB1 HTS 138*, MEKK2wt confirm 96, MEKK2mut-MEK5 -3 and MEKK3-MEK5 inh 101.
`COC(=O)c1ccc(N2C(=O)CC(N(C)Cc3ccccc3)C2=O)cc1` (centres undefined) gave MEKK2mut PB1 HTS 0, ABCG2 inh 3, MEKK2wt PB1 HTS 98, Efflux pump inh 0, ABCB1 inh 0 and MEKK3 PB1 HTS 96.
For Cc1cc(OCC(=O)NC2CC(C)(C)NC(C)(C)C2)c2c(C)cc(=O)oc2c1 the results were MEKK2mut PB1 HTS -2, MEKK2wt PB1 HTS 97, Efflux pump inh 0 and MEKK3 PB1 HTS 93.
Screening Cc1cc(-c2ccccc2)nc(N/N=C/c2ccc(O)cc2O)n1 returned MEKK2mut PB1 HTS 6, MEKK2wt PB1 HTS 111, Efflux pump inh 0 and MEKK3 PB1 HTS 108.
`COc1ccccc1NC(=O)CSc1nnc2ccc(-c3cccnc3)nn12` gave MEKK2mut PB1 HTS 190*, ABCG2 inh 3, MEKK2wt PB1 HTS 107, Efflux pump inh 0, ABCB1 inh 0, MEKK3 PB1 HTS 118, MEKK2wt confirm 104, MEKK2mut-MEK5 6 and MEKK3-MEK5 inh 107.
`COc1cc(C(=O)Nn2c(C)nc3ccccc3c2=O)cc(OC)c1OC` gave MEKK2mut PB1 HTS 10, MEKK2wt PB1 HTS 105, Efflux pump inh 0 and MEKK3 PB1 HTS 107.
